Source: PubChem BioAssay
STEP inh: STEP phosphatase inhibitors, primary screen, biochemical, fluorescence intensity, uHTS; inhibition, % at 20 µM; hit rate 0.25% among 360,000; AID 588621, 2011; recombinant STEP, OMFP fluorogenic substrate;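 active = inhibition at 20 µM, scaled per plate between control wells, above about 37%, limit read from the data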;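 also: 0% = DMSO with enzyme and substrate and 100% = substrate only without enzyme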
Target sequence (P54829 whole entry, looked up): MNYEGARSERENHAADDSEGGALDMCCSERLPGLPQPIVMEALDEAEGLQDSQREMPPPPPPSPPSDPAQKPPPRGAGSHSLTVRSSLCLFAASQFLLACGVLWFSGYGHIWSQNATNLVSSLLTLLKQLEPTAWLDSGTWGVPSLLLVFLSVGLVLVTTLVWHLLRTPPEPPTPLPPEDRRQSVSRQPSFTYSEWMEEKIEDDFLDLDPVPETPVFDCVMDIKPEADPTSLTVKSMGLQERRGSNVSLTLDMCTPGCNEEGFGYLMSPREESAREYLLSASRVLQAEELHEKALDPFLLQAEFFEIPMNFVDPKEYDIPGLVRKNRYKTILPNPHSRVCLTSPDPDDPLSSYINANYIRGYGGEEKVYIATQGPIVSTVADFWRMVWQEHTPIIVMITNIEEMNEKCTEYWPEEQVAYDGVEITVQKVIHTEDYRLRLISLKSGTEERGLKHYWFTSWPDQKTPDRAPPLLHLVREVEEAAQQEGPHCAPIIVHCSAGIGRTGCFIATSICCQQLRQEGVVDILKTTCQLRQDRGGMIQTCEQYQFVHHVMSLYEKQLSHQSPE
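Measure: Control-normalized % inhibition with plate pattern correction | Test system: STEP phosphatase, cell-free reaction | Medium: pH 6.0 Bis-Tris with DTT and Tween 20 | Technique: Fluorescence, 480/540 nm | Times: Reaction 20 min, ambient temperature | Doses: Single compound dose of 20 µM, 1% DMSO final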
DNMT1 inh: human DNMT1 methyltransferase inhibitors, primary screen, biochemical, molecular beacon, fluorescence, HinP1I cleavage, uHTS | inhibition (reported as % activation of signal), % at 10 µM | AID 588458, 2011 | hit rate 0.83% among 360,000; in the data active = inhibition above about 50%
LMPTP inh: LMPTP phosphatase inhibitors, primary screen, biochemical, fluorescence intensity, uHTS. Low molecular weight phosphotyrosine protein phosphatase (Homo sapiens), P24666. recombinant LMPTP-A, OMFP fluorogenic substrate. inhibition, % at 20 µM. hit rate 0.22% among 360,000;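 active = compounds that cut the enzyme signal by at least half of the control window in the single-dose screen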;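 also: plate controls were DMSO wells with enzyme plus substrate for no effect and substrate without enzyme for full effect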
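Test system: LMPTP-A phosphatase enzyme; input: 0.625 nM LMPTP-A final; reagent: OMFP substrate, 400 µM final; compound dosing: 20 µM single dose, 3% DMSO; incubation: 50 min dark incubation at room temperature; measured by: endpoint fluorescence intensity from OMFP dephosphorylation; measure: % inhibition relative to no-enzyme and uninhibited control wells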
Scp1 inh: Scp-1 phosphatase inhibitors, primary screen, biochemical, colorimetric, uHTS; inhibition, % at 20 µM; Recombinant Scp1, phosphopeptide, malachite green phosphate absorbance; hit rate 0.88% among 340,000; Carboxy-terminal domain RNA polymerase II polypeptide A small phosphatase 1 (Homo …;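 active = inhibition above about 50% at 20 µM, limit read from the data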;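 also: plate controls were DMSO wells with enzyme for no effect and wells lacking enzyme for full effect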
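System: truncated SCP-1 phosphatase (76-261aa); medium: Tris acetate buffer pH 5.5 with MgCl2 and Tween-20; incubation: 45 min room-temperature reaction, 5 min colour, 30 min stabiliser; compound: single 20 µM dose, 1% DMSO; reagent: Phosphorylated 17-residue peptide substrate; read-out: % inhibition at 20 µM; technique: colorimetric free-phosphate detection, absorbance 630 nm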
SUMO1-SIM PPI: modulators of SUMO1 protein-protein interactions, primary screen, biochemical, uHTS | Small ubiquitin-related modifier 1 (Homo sapiens), P63165 | SUMO1 binding to a labelled peptide, TR-FRET, 1 h | inhibition, % at 20 µM | hit rate 0.33% among 360,000; in the data active = inhibition above about 37%
Target sequence (P63165 whole entry, looked up): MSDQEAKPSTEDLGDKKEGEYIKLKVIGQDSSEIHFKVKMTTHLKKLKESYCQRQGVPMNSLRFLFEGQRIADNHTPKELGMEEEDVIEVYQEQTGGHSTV
STEP inh conf: STEP phosphatase inhibitor hit confirmation, biochemical, fluorescence intensity, single concentration; inhibition, % at 20 µM; hit rate 32% among 520; recombinant STEP, OMFP fluorogenic substrate; AID 623866, 2012; shares compounds with STEP inh; call rule not given here;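 also: 0% = enzyme with substrate plus DMSO and 100% = substrate without enzyme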
Starred values were filed as active, the others as inactive; nt = no result given; + = active, no number. This is a sample that favours compounds with a hit; in the whole collection about 1.7% have one here.

SMILES | STEP inh | DNMT1 inh | LMPTP inh | Scp1 inh | SUMO1-SIM PPI | STEP inh conf
Cc1oc2cc3oc(=O)c(CCC(=O)NCCN4CCOCC4)c(C)c3cc2c1C | -0.6 | -0.3 | 1.3 | -1.3 | 4.7 | nt
O=S1OCCN1c1ccccc1 (stereo unspecified) | 42.2* | 0.6 | -1.1 | -2.3 | 1.3 | 30.9
COc1ccnc(CSC(N)=Nc2ccccc2OC)c1 | 35.0* | 0.8 | 1.0 | -2.2 | -2.0 | 3.3
CCCOc1nc2ccccc2cc1/C=C/C(=O)O | 1.3 | 15.1 | 1.5 | -3.5 | -6.4 | nt
CC(NC(=O)Cc1cccs1)C(c1cccs1)N1CCOCC1 (stereo unspecified) | 1.4 | -5.9 | -1.8 | -10.8 | -1.4 | nt
NC(CCCCCP(=O)(c1ccccc1)c1ccccc1)C(=O)O (stereo unspecified) | nt | nt | nt | 18.9 | nt | nt
CCOc1cc(/C=C(\C#N)C(=O)Nc2ccccc2C(=O)O)ccc1OC(=O)c1ccc(C)cc1 | 58.3* | 32.0 | 0.3 | 40.6 | 3.4 | 4.2
CSc1ccc(C(=S)N2CCN(CCO)CC2)cc1 | 53.9* | -2.7 | 0.1 | -2.7 | 0.3 | 29.0
O=C(Nc1cccc2c(=O)[nH][nH]c(=O)c12)c1ccc([N+](=O)[O-])cc1 | 56.7* | 29.7 | 20.8 | nt | 6.2 | 47.0*
CCCCCCn1c(=O)n2n(c1=O)[C@@H]1CN(S(=O)(=O)c3ccc(C)cc3)C[C@]1(O)[C@@H](OC(=O)NC1CCCC1)C2 | -1.4 | -5.2 | 1.3 | nt | -0.1 | nt
COCCn1c(SCCN2CCOCC2)nc2c1c(=O)[nH]c(=O)n2C | 60.4* | -1.9 | -2.4 | 2.4 | 0.4 | 28.7
O=C(NCc1ccon1)c1ccc(OC2CCN(CCc3ccccc3)CC2)cc1 | -1.9 | -2.3 | 1.0 | 0.6 | 2.0 | nt
CSc1ccc(C(=S)N2CCN(C)CC2)cc1 | 72.9* | -4.5 | -1.2 | -5.9 | -0.6 | 25.6
C/C(=N\Nc1nncc2ccccc12)c1ccc(O)cc1 | 0.1 | -0.9 | 1.3 | -0.8 | -3.7 | nt
COc1ccc(Nc2nc(N)nc(CSC(=S)N3CCCCC3C)n2)cc1 (stereo unspecified) | 1.8 | -3.9 | 3.1 | -0.8 | 11.9 | nt
O=C1[C@@H]2[C@@H]3C[C@@H]([C@H]4ON=C(c5ccc(Cl)cc5)[C@@H]34)[C@@H]2C(=O)N1c1ccc2c(c1)OCO2 | 46.5* | -6.1 | 0.2 | -7.1 | -0.6 | -4.1
CN1CCN(C(=O)c2ccc(S(=O)(=O)N(C)c3ccccc3)cc2)CC1 | 1.4 | 2.5 | -0.2 | nt | -1.6 | nt
CC1=CC(C)C(C(=O)O)C(C(=O)O)C1 (stereo unspecified) | 0.7 | 0.3 | -1.1 | -4.1 | -1.6 | nt
CCNc1nc(NC(N)=S)nc(NC(C)(C)C)n1 | 36.6* | -0.9 | 1.8 | -9.3 | 0.0 | 10.5
CCN1CCN(c2c(Cl)cccc2NC(=O)c2ccc([N+](=O)[O-])cc2)CC1 | -0.3 | -1.9 | 0.4 | -23.9 | -20.3 | nt
O=C(N/N=C/c1ccccc1)c1ccc(-c2ccccc2)cc1 | -2.6 | 1.6 | -1.6 | -1.9 | 6.2 | nt
Cc1cc(C)c(NC(=S)N2CCC(N(C)CC3CCCO3)CC2)c(C)c1 (stereo unspecified) | 86.3* | 1.0 | -4.6 | -6.5 | 2.4 | 30.2
Cc1ccc(NC(=O)CSc2ncc(-c3ccccc3)n2C(=O)c2ccccc2)cc1 | 2.0 | 5.4 | 2.8 | -2.0 | -2.7 | nt
O=C(CC(=O)c1cccc([N+](=O)[O-])c1)Nc1ccccc1Cl | 120.1* | -4.0 | -1.5 | -7.0 | -12.1 | -0.2
O=c1nc(-c2ccccc2)c2cc(SC(F)F)ccc2[nH]1 | 1.7 | -5.0 | -0.4 | -9.5 | -33.9 | nt
SMILES | STEP inh | DNMT1 inh | LMPTP inh | Scp1 inh | SUMO1-SIM PPI | STEP inh conf
CN1CCN(C(=S)c2ccc([N+](=O)[O-])cc2)CC1 | 80.5* | -2.4 | 0.9 | -6.7 | -23.6 | 34.5
Cc1ccc(NC(=S)N(CCCN2CCOCC2)Cc2cccs2)c(C)c1 | 54.7* | 2.1 | -1.9 | -1.0 | -2.8 | 19.6
O=C(CSS(=O)(=O)O)N1CCN(C(=O)c2ccoc2)CC1 | 77.3* | -0.6 | -1.1 | 8.8 | 2.4 | 14.4
O=S(=O)(O)c1cc(O)c2cc(Nc3ccccc3)ccc2c1 | 71.9* | 98.5* | 83.3* | 88.1* | 77.2* | 100.1*
S=C(NCCCN1CCOCC1)Nc1ccc(Cl)cc1Cl | 42.4* | 0.7 | -8.1 | -12.9 | -2.3 | 9.4
O=C1c2cccnc2C(=O)N1CO | -0.7 | 3.0 | -0.2 | 0.3 | -3.0 | nt
CCOc1ncccc1C(=O)Nc1cccc(Cl)c1Cl | 1.4 | 1.8 | -0.6 | -5.1 | -4.5 | nt
N#Cc1c(/N=C/c2ccc(-c3ccc(C(=O)O)c(Cl)c3)o2)sc2c1CCCC2 | 7.4 | 9.0 | 0.1 | 17.3 | -6.1 | nt
COc1ccc(NC(=S)NCCN2CCC(C)CC2)cc1Cl | 90.0* | -42.5 | -1.0 | -4.1 | -1.2 | 79.2*
Cc1ccccc1N1CCN(C(=S)c2ccc(-c3cccc([N+](=O)[O-])c3)o2)CC1 | 44.3* | -3.0 | 2.7 | -2.2 | -8.8 | 25.9*
O=C(N/N=C/c1ccccn1)c1cc(-c2cccc3ccccc23)n[nH]1 | -1.0 | -6.1 | 1.4 | -3.4 | -10.2 | nt
Cc1coc2c1c(C)cc1oc(=O)c(CC(=O)NCCCN3CCCC3=O)c(C)c12 | -0.4 | 2.2 | 0.0 | -1.3 | -7.1 | nt
O=C1NN=C2CCCCCC12 (stereo unspecified) | -0.6 | -0.2 | -1.8 | nt | -4.4 | nt
CC(=NNC(=S)N1CC2CCC(CC2)C1)c1cccc(C)n1 | 58.6* | -0.1 | 1.5 | -1.8 | -2.2 | +
CC(C)CN(C(=O)C1CCC1)c1c(N)n(Cc2ccccc2)c(=O)[nH]c1=O | -4.7 | 3.0 | -0.6 | 2.1 | -15.1 | nt
Cc1ccc(C(=O)n2c(-c3ccccc3)cnc2SCC(=O)Nc2ccccc2)cc1 | 72.9* | 11.8 | 1.7 | 0.5 | 3.2 | 1.6
COc1ccc(N2CCN(c3nc4c(C)cccn4c(=O)c3C=C(C#N)C#N)CC2)cc1 | 63.4* | 0.0 | 1.6 | -9.0 | 2.5 | 5.7
CC1(C)Cc2c(sc(NC(=O)C(=O)NCCCN3CCOCC3)c2C(N)=O)CO1 | 40.4* | 1.4 | -2.2 | -4.0 | -5.4 | 13.3
CC(C(=O)Nc1ccc(O)cc1C(=O)O)N1C(=O)/C(=C\c2cccs2)SC1=S (stereo unspecified) | 77.0* | -6.1 | 7.7 | 34.0 | 6.5 | 79.9*
O=C(O)c1ccc(NC(=S)Nc2ccccc2)cc1 | 107.3* | 1.5 | -1.4 | 6.1 | 2.0 | 8.0
COc1cc(/C=C2\C(=N)N3N=C(S(C)(=O)=O)SC3=NC2=O)cc(OC)c1OCCOc1ccc(C)cc1 | 2.4 | -6.8 | 0.6 | 11.5 | -5.2 | nt
